Results published in ChEMBL document CHEMBL3616437, “Thiazole compounds with activity against Cryptococcus gattii and Cryptococcus neoformans in vitro” (Eur J Med Chem, 2015).

Legend:
[1] = test system: Cryptococcus gattii species complex; test: Antifungal activity against Cryptococcus gattii 196L/03 assessed as reduction in cell viability at 1.9 uM after 6 to 72 hrs by MTT assay; type: functional, Cryptococcus bacillisporus
[2] = test system: Cryptococcus gattii species complex; test: Antifungal activity against Cryptococcus gattii L27/01 assessed as reduction in cell viability at 1.9 uM after 6 to 72 hrs by MTT assay; type: functional, Cryptococcus bacillisporus
[3] = test system: Cryptococcus gattii species complex; test: Antifungal activity against Cryptococcus gattii ICB181 assessed as reduction in cell viability at 1.9 uM after 6 to 72 hrs by MTT assay; type: functional, Cryptococcus bacillisporus
[4] = test system: Cryptococcus gattii species complex; test: Antifungal activity against Cryptococcus gattii LMM818 assessed as reduction in cell viability at 1.9 uM after 6 to 72 hrs by MTT assay; type: functional, Cryptococcus bacillisporus
[5] = test system: Cryptococcus gattii species complex; test: Antifungal activity against Cryptococcus gattii 135L/03 assessed as reduction in cell viability at 1.9 uM after 6 to 72 hrs by MTT assay; type: functional, Cryptococcus bacillisporus
[6] = test system: Cryptococcus gattii species complex; test: Antifungal activity against Cryptococcus gattii 1913ER assessed as reduction in cell viability at 1.9 uM after 6 to 72 hrs by MTT assay; type: functional, Cryptococcus bacillisporus
[7] = test system: Cryptococcus gattii species complex; test: Antifungal activity against Cryptococcus gattii L28/02 assessed as reduction in cell viability at 1.9 uM after 6 to 72 hrs by MTT assay; type: functional, Cryptococcus bacillisporus
Cryptococcus neoformans [8] = test: Antifungal activity against Cryptococcus neoformans ATCC 24067 assessed as reduction in cell viability at 1.9 uM after 6 to 72 hrs by MTT assay; type: functional
[9] = test system: Cryptococcus gattii species complex; test: Antifungal activity against Cryptococcus gattii L24/01 assessed as reduction in cell viability at 1.9 uM after 6 to 72 hrs by MTT assay; type: functional, Cryptococcus bacillisporus
Cryptococcus neoformans [10] = test: Antifungal activity against Cryptococcus neoformans LMM820 assessed as reduction in cell viability at 0.9 uM after 6 to 72 hrs by MTT assay; type: functional
Cryptococcus neoformans [11] = test: Antifungal activity against Cryptococcus neoformans ATCC 62066 assessed as reduction in cell viability at 3.9 uM after 6 to 72 hrs by MTT assay; type: functional
Cryptococcus neoformans [12] = test: Antifungal activity against Cryptococcus neoformans CN31 assessed as reduction in cell viability at 3.9 uM after 6 to 72 hrs by MTT assay; type: functional
[13] = test system: Cryptococcus gattii species complex; test: Antifungal activity against Cryptococcus gattii 547/OTTI-97-PI-10 assessed as reduction in cell viability at 3.9 uM after 6 to 72 hrs by MTT assay; type: functional, Cryptococcus bacillisporus
[14] = test system: Cryptococcus gattii species complex; test: Antifungal activity against Cryptococcus gattii ICB181 assessed as reduction in cell viability at 3.9 uM after 6 to 72 hrs by MTT assay; type: functional, Cryptococcus bacillisporus
[15] = test system: Cryptococcus gattii species complex; test: Antifungal activity against Cryptococcus gattii LMM818 assessed as reduction in cell viability at 3.9 uM after 6 to 72 hrs by MTT assay; type: functional, Cryptococcus bacillisporus
Cryptococcus gattii = test: Antifungal activity against Cryptococcus gattii ATCC 24065 assessed as reduction in cell viability at 3.9 uM after 6 to 72 hrs by MTT assay
Cryptococcus neoformans [16] = test: Antifungal activity against Cryptococcus neoformans ATCC 28957 assessed as reduction in cell viability at 3.9 uM after 6 to 72 hrs by MTT assay; type: functional
Cryptococcus neoformans [17] = test: Antifungal activity against Cryptococcus neoformans 27JF assessed as reduction in cell viability at 3.9 uM after 6 to 72 hrs by MTT assay; type: functional
[18] = test system: Cryptococcus gattii species complex; test: Antifungal activity against Cryptococcus gattii 1913ER assessed as reduction in cell viability at 3.9 uM after 6 to 72 hrs by MTT assay; type: functional, Cryptococcus bacillisporus
Cryptococcus neoformans [19] = test: Antifungal activity against Cryptococcus neoformans 28JF assessed as reduction in cell viability at 3.9 uM after 6 to 72 hrs by MTT assay; type: functional
Cryptococcus neoformans [20] = test: Antifungal activity against Cryptococcus neoformans F10 assessed as reduction in cell viability at 3.9 uM after 6 to 72 hrs by MTT assay; type: functional
[21] = test system: Cryptococcus gattii species complex; test: Antifungal activity against Cryptococcus gattii 23/10993 assessed as reduction in cell viability at 3.9 uM after 6 to 72 hrs by MTT assay; type: functional, Cryptococcus bacillisporus
Cryptococcus neoformans [22] = test: Antifungal activity against Cryptococcus neoformans LMM820 assessed as reduction in cell viability at 3.9 uM after 6 to 72 hrs by MTT assay; type: functional
[23] = test system: Cryptococcus gattii species complex; test: Antifungal activity against Cryptococcus gattii 196L/03 assessed as reduction in cell viability at 3.9 uM after 6 to 72 hrs by MTT assay; type: functional, Cryptococcus bacillisporus
[24] = test system: Cryptococcus bacillisporus; test: Antifungal activity against Cryptococcus gattii ATCC 32608 assessed as reduction in cell viability at 3.9 uM after 6 to 72 hrs by MTT assay; type: functional
[25] = test system: Cryptococcus gattii species complex; test: Antifungal activity against Cryptococcus gattii L27/01 assessed as reduction in cell viability at 3.9 uM after 6 to 72 hrs by MTT assay; type: functional, Cryptococcus bacillisporus
Cryptococcus neoformans [26] = test: Antifungal activity against Cryptococcus neoformans VM-MCMMPI assessed as reduction in cell viability at 3.9 uM after 6 to 72 hrs by MTT assay; type: functional
Cryptococcus neoformans [27] = test: Antifungal activity against Cryptococcus neoformans CN31 assessed as reduction in cell viability at 0.12 uM after 6 to 72 hrs by MTT assay; type: functional
Cryptococcus neoformans [28] = test: Antifungal activity against Cryptococcus neoformans WP assessed as reduction in cell viability at 0.12 uM after 6 to 72 hrs by MTT assay; type: functional
Cryptococcus neoformans [29] = test: Antifungal activity against Cryptococcus neoformans ATCC 28957 assessed as reduction in cell viability at 0.12 uM after 6 to 72 hrs by MTT assay; type: functional
[30] = test system: Cryptococcus gattii species complex; test: Antifungal activity against Cryptococcus gattii L27/01 assessed as reduction in cell viability at 0.12 uM after 6 to 72 hrs by MTT assay; type: functional, Cryptococcus bacillisporus
[31] = test system: Cryptococcus gattii species complex; test: Antifungal activity against Cryptococcus gattii 196L/03 assessed as reduction in cell viability at 0.12 uM after 6 to 72 hrs by MTT assay; type: functional, Cryptococcus bacillisporus
[32] = Selectivity index, ratio of IC50 for C57BL/6 mouse peritoneal macrophages to MIC for Cryptococcus gattii ATCC 24065
[33] = test system: Cryptococcus gattii species complex; test: Antifungal activity against Cryptococcus gattii ICB181 assessed as reduction in cell viability at 26 uM after 6 to 72 hrs by MTT assay; type: functional, Cryptococcus bacillisporus
Summary of the method: (§1)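 Time-kill setup: colonies from two 48 h, 35°C SDA passages were suspended in saline to 70% transmittance at 530 nm. They were then diluted to 1-5 x10^3 cells/mL in RPMI with L-glutamine buffered to pH 7.0 with 0.165 M MOPS. Plates were incubated at 35°C for 0-72 h, then MTT (5.0 mg/mL) was added for 3 h. After isopropanol, absorbance was read at 490 nm. Drug-free controls were included, results were confirmed by SDA colony counts, and assays were run in triplicate.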

[34] = test system: Cryptococcus gattii species complex; test: Antifungal activity against Cryptococcus gattii 1913ER assessed as reduction in cell viability at 26 uM after 6 to 72 hrs by MTT assay; type: functional, Cryptococcus bacillisporus; summary of the method: as §1
[35] = test system: Cryptococcus gattii species complex; test: Antifungal activity against Cryptococcus gattii L28/02 assessed as reduction in cell viability at 26 uM after 6 to 72 hrs by MTT assay; type: functional, Cryptococcus bacillisporus; summary of the method: as §1
Cryptococcus neoformans [36] = test: Antifungal activity against Cryptococcus neoformans LMM820 assessed as reduction in cell viability at 26 uM after 6 to 72 hrs by MTT assay; type: functional; summary of the method: as §1
Cryptococcus neoformans [37] = test: Antifungal activity against Cryptococcus neoformans VM-MCMMPI assessed as reduction in cell viability at 26 uM after 6 to 72 hrs by MTT assay; type: functional; summary of the method: as §1

Row | SMILES | Activity [1] | Activity [2] | Activity [3] | Activity [4] | Activity [5] | Activity [6] | Activity [7] | Activity [9] | Activity (Cryptococcus neoformans [11]) | Activity (Cryptococcus neoformans [12]) | Activity [13] | Activity [14] | Activity [15] | Activity (Cryptococcus gattii) | Activity (Cryptococcus neoformans [16]) | Activity (Cryptococcus neoformans [17]) | Activity [18] | Activity (Cryptococcus neoformans [19]) | Activity (Cryptococcus neoformans [20]) | Activity [21] | also measured
1 | C(=N\Nc1nc(-c2ccccc2)cs1)/C1CCCCC1 | 90% | 90% | 90% | 90% | 90% | 90% | 90% | 90% | – | – | – | – | – | – | – | – | – | – | – | – | Activity (Cryptococcus neoformans [8]): 90%
2 | COc1ccc(-c2csc(N/N=C(\C)CCO)n2)cc1 | 90% | 90% | 90% | 90% | 90% | 90% | 90% | 90% | – | – | – | – | – | – | – | – | – | – | – | – | Activity (Cryptococcus neoformans [10]): 90%
3 | c1ccc(-c2csc(NN=C3CCCC3)n2)cc1 | – | – | – | – | – | – | – | – | 80% | 80% | 80% | 80% | 80% | 80% | 80% | 80% | 80% | 80% | 80% | 80% | Activity (Cryptococcus neoformans [22]): 80%; Activity [23]: 80%; Activity [24]: 80%; Activity [25]: 80%; Activity (Cryptococcus neoformans [26]): 80%
4 | C[C@@H]1[C@H](O)[C@@H](C)/C=C/C=C/C=C/C=C/C=C/C=C/C=C/[C@H](O[C@@H]2O[C@H](C)[C@@H](O)[C@H](N)[C@@H]2O)C[C@@H]2O[C@](O)(C[C@@H](O)C[C@@H](O)[C@H](O)CC[C@@H](O)C[C@@H](O)CC(=O)O[C@H]1C)C[C@H](O)[C@H]2C(=O)O [AMPHOTERICIN B] | – | – | – | – | – | – | – | – | – | – | – | – | – | – | – | – | – | – | – | – | Activity (Cryptococcus neoformans [27]): 90%; Activity (Cryptococcus neoformans [28]): 90%; Activity (Cryptococcus neoformans [29]): 90%; Activity [30]: 90%; Activity [31]: 90%
5 | OC(Cn1cncn1)(Cn1cncn1)c1ccc(F)cc1F [FLUCONAZOLE] | – | – | – | – | – | – | – | – | – | – | – | – | – | – | – | – | – | – | – | – | Ratio [32]: 7.87; Activity [33]: 80%; Activity [34]: 80%; Activity [35]: 80%; Activity (Cryptococcus neoformans [36]): 80%; Activity (Cryptococcus neoformans [37]): 80%
6 | COc1ccc(-c2csc(N/N=C/C3CCCCC3)n2)cc1 | – | – | – | – | – | – | – | – | 80% | 80% | 80% | 80% | 80% | 80% | 80% | 80% | 80% | 80% | 80% | 80% | Ratio [32]: 25.64; Activity (Cryptococcus neoformans [22]): 80%; Activity [23]: 80%; Activity [24]: 80%; Activity [25]: 80%; Activity (Cryptococcus neoformans [26]): 80%
